In ChEMBL document CHEMBL3244410, “Thymidylate synthetase inhibitors. Synthesis of N-substituted 5-aminomethyl-2'-deoxyuridine 5'-phosphates” (J Med Chem, 1977):

What was measured:
Thymidylate synthase [1] = biological target: T1, Thymidylate synthase (Bos taurus, UniProt Q2TA32); test: Competitive inhibition of purified calf thymus thymidylate synthetase using 5-[3H]-2'-deoxyuridine 5'-phosphate as substrate after 7 mins by double reciprocal plot method
Method in brief: (§1)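 Thymidylate synthetase was purified from E. coli, calf thymus or Ehrlich ascites tumor cells. Inhibition constants came from double-reciprocal plots of velocity against substrate concentration. Each plot used five substrate concentrations and at least two inhibitor concentrations.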

Thymidylate synthase [2] = biological target: Thymidylate synthase (Mus musculus, UniProt P07607); test: Competitive inhibition of purified mouse Ehrlich ascites tumor cell thymidylate synthetase using 5-[3H]-2'-deoxyuridine 5'-phosphate as substrate after 7 mins by double reciprocal plot method; method in brief: as §1
[3] = Competitive inhibition of purified Escherichia coli thymidylate synthetase using t5-[3H]-2'-deoxyuridine 5'-phosphate as substrate after 7 mins by double reciprocal plot method; method in brief: as §1
[4] = Ratio of Ki for purified mouse Ehrlich ascites tumor cell thymidylate synthetase to Ki for purified calf thymus thymidylate synthetase
Thymidylate synthase [5] = biological target: T1, Thymidylate synthase; test: Noncompetitive inhibition of purified calf thymus thymidylate synthetase using 5-[3H]-2'-deoxyuridine 5'-phosphate as substrate after 7 mins by double reciprocal plot method; method in brief: as §1

Thymidylate synthase (Mus musculus, UniProt P07607), sequence (P07607 whole entry): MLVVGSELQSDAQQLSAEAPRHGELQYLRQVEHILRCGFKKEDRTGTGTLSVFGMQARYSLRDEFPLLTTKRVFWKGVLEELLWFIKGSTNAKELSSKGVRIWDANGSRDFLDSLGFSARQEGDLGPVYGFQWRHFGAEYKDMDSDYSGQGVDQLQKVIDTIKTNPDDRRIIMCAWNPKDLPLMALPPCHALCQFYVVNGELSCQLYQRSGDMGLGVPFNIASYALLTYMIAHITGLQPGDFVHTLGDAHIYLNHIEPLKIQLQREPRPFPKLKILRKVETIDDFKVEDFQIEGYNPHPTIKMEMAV
T1 sequence (Q2TA32 whole entry): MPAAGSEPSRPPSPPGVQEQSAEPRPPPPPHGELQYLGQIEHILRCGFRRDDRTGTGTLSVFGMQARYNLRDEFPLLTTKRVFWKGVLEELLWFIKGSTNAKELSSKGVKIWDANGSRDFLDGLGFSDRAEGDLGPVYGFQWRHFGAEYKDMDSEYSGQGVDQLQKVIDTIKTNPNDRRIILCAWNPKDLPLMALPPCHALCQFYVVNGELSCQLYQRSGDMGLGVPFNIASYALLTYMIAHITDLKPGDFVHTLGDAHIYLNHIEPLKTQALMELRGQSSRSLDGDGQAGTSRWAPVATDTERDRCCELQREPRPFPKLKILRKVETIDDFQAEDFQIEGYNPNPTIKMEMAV

Ki (Thymidylate synthase [1]) | Ki (Thymidylate synthase [2]) | Ratio Ki [4] | Ki (Thymidylate synthase [5]) | Compound | Ki [3]
110 µM | 73 µM | – | – | CN(C)Cc1cn([C@H]2C[C@H](O)[C@@H](COP(=O)(O)O)O2)c(=O)[nH]c1=O | 90 µM
3.1 µM | 14 µM | 4 | – | CN(C)CCNCc1cn([C@H]2C[C@H](O)[C@@H](COP(=O)(O)O)O2)c(=O)[nH]c1=O | 6 µM
– | 27 µM | – | 43 µM | O=c1[nH]c(=O)n([C@H]2C[C@H](O)[C@@H](COP(=O)(O)O)O2)cc1CN1CCCC1 | 56 µM
8 µM | 6.5 µM | – | – | O=c1ccn([C@H]2C[C@H](O)[C@@H](COP(=O)(O)O)O2)c(=O)[nH]1 [DEOXYURIDINE MONOPHOSPHATE] | 7.6 µM
